Reference: ChEMBL document CHEMBL4680231, “A glutathione-responsive photosensitizer with fluorescence resonance energy transfer characteristics for imaging-guided targeting photodynamic therapy” (Eur J Med Chem, 2020)
The source made the active and inactive calls. No cut-off for these calls is given here.

Key:
[1] = tested on: HeLa; assay: Cytotoxicity against human HeLa cells assessed as reduction cell viability preincubated for 24 hrs in dark condition followed by irradiated with 20 mW cm^-2 light by MTT assay; format: functional, cell-based
How it was run: (§1)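 MTT assay. About 6000 cells per well were seeded and left overnight at 37 °C, 5% CO2. Compound was added at a range of concentrations in DMEM (1% DMSO, 0.05% Tween 80) for 24 h in the dark, then the medium was replaced. Irradiated wells received a 670 nm LED at 20 mW·cm⁻² for 2 min (2.4 J·cm⁻²); dark wells were not irradiated. Cells were incubated overnight, then MTT for 4 h, DMSO added, OD read at 490 nm. Three independent experiments, each in sextuplicate. IC50 is the concentration killing 50% of cells.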

[2] = Photoactivity of compound in DMF assessed as singlet oxygen generation at 10 uM irradiated with 20 mW cm^-2 light by DMA based fluorescence assay; format: functional
[3] = Prodrug activation in human HeLa cells assessed as increase in fluorescence at 10 uM after 8 hrs by confocal laser scanning microscopic method; format: cell-based
How it was run: (§2)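 Cells (10^5 per confocal dish) were seeded in DMEM overnight at 37 °C, 5% CO2. They were pretreated with 5 mM GSH in DMEM, or medium alone, for 2 h, then washed. Compound at 10 μM was added for 8 h. Intracellular fluorescence was read by confocal microscopy (excitation 633 nm) or by flow cytometry under the same conditions.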

[4] = Prodrug activation in HELF cells assessed as increase in fluorescence at 10 uM after 8 hrs by confocal laser scanning microscopic method; format: cell-based; conditions: human, primary lung fibroblast; how it was run: as §2
[5] = Prodrug activation in human HeLa cells assessed as increase in fluorescence at 10 uM after 8 hrs in presence of GSH by confocal laser scanning microscopic method; format: cell-based; how it was run: as §2
[6] = Prodrug activation in human A549 cells assessed as increase in fluorescence at 10 uM after 8 hrs in presence of GSH by confocal laser scanning microscopic method; format: cell-based; conditions: a549, 8 h; how it was run: as §2
[7] = Prodrug activation in HELF cells assessed as increase in fluorescence at 10 uM after 8 hrs in presence of GSH by confocal laser scanning microscopic method; format: cell-based; conditions: human, primary lung fibroblast; how it was run: as §2
[8] = Prodrug activation in human HeLa cells assessed as increase in fluorescence at 10 uM after 8 hrs by flow cytometric analysis; format: cell-based; how it was run: as §2
[9] = Prodrug activation in human A549 cells assessed as increase in fluorescence at 10 uM after 8 hrs by flow cytometric analysis; format: cell-based; conditions: a549, 8 h; how it was run: as §2
[10] = Prodrug activation in mouse H22 cells assessed as increase in fluorescence at 10 uM after 8 hrs by flow cytometric analysis; format: cell-based; conditions: h22, 8 h; how it was run: as §2
[11] = Prodrug activation in HELF cells assessed as increase in fluorescence at 10 uM after 8 hrs by flow cytometric analysis; format: cell-based; conditions: human, primary lung fibroblast; how it was run: as §2
[12] = Prodrug activation in human A549 cells assessed as increase in fluorescence at 10 uM after 8 hrs in presence of GSH by flow cytometric analysis; format: cell-based; conditions: a549, 8 h; how it was run: as §2
[13] = tested on: HeLa; assay: Induction of ROS generation in human HeLa cells at 10 uM incubated for 12 hrs irradiated with 20 mW cm^-2 light in presence of GSH by DCFH-DA staining based confocal laser scanning microscopic method; format: functional, cell-based
How it was run: (§3)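 Cells were seeded in confocal dishes overnight. Pretreatment was GSH 5 mM in DMEM for 2 h, or vitamin C 100 μM for 1 h, before compound at 10 μM for 12 h. DCFH-DA was added for 1 h, then 5 PBS washes and transfer to serum-free, phenol red-free DMEM. Cells were irradiated at 670 nm, 20 mW·cm⁻², for 3 min. Confocal imaging used λex 488 nm for DCF and 633 nm for the photosensitizer.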

[14] = tested on: H22; assay: Induction of ROS generation in mouse H22 cells at 10 uM incubated for 12 hrs irradiated with 20 mW cm^-2 light in presence of GSH by DCFH-DA staining based confocal laser scanning microscopic method; format: functional, cell-based; how it was run: as §3
[15] = tested on: Primary lung fibroblast; assay: Induction of ROS generation in human HELF cells at 10 uM incubated for 12 hrs irradiated with 20 mW cm^-2 light in presence of GSH by DCFH-DA staining based confocal laser scanning microscopic method; format: functional, cell-based; how it was run: as §3
[16] = tested on: A549; assay: Induction of ROS generation in human A549 cells at 10 uM incubated for 12 hrs irradiated with 20 mW cm^-2 light in presence of vitamin C by DCFH-DA staining based confocal laser scanning microscopic method; format: functional, cell-based; how it was run: as §3
[17] = tested on: HeLa; assay: Induction of ROS generation in human HeLa cells at 10 uM incubated for 12 hrs irradiated with 20 mW cm^-2 light in presence of vitamin C by DCFH-DA staining based confocal laser scanning microscopic method; format: functional, cell-based; how it was run: as §3
[18] = tested on: H22; assay: Induction of ROS generation in mouse H22 cells at 10 uM incubated for 12 hrs irradiated with 20 mW cm^-2 light in presence of vitamin C by DCFH-DA staining based confocal laser scanning microscopic method; format: functional, cell-based; how it was run: as §3
[19] = tested on: A549; assay: Cytotoxicity against human A549 cells assessed as reduction cell viability up to 10 uM after 24 hrs in dark condition by MTT assay; format: cell-based; conditions: a549, 24 h; how it was run: as §1
[20] = Cytotoxicity against human HELF cells assessed as reduction cell viability up to 10 uM after 24 hrs in dark condition by MTT assay; format: cell-based; conditions: primary lung fibroblast; how it was run: as §1
[21] = Drug uptake in tumour of Kunming mouse implanted with H22 cells at 2 mg/kg, iv and measured up to 24 hrs by FMT assay; format: ADME, organism-based, Neoplasm; conditions: in vivo
How it was run: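 Mice carried subcutaneous back tumours from H22 cells (10^7 cells/mL, 100 μL), used at about 50 mm³. They received a single tail-vein injection of 2 mg/kg (200 μL), with saline as control, 3 mice per group. Whole-body fluorescence molecular tomography was taken at 0, 2, 6, 12 and 24 h. At 24 h, tumour, heart, liver, spleen, lung and kidney were imaged ex vivo.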

[22] = tested on: H22; assay: (§4) Photodynamic antitumor activity against mouse H22 cells implanted in Kunming mouse assessed as reduction in tumour volume at 2 mg/kg, iv administered at […] post-implantation followed by irradiated with 100 mW/cm2 […] and measured up to 15 days; format: functional, organism-based; conditions: time 15.0 day
How it was run: (§5)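 Mice carried subcutaneous H22 tumours of about 50 mm³ and were randomised into 5 groups of 5. They received saline or compound at 2 mg/kg (100 μL) i.v. on days 1, 4 and 7. Light groups were irradiated at 670 nm, 100 mW/cm², 12 h after each dose. Tumour volume and body weight were recorded daily for 15 days. Tumours were then excised and weighed, fixed in 4% paraformaldehyde, paraffin-embedded and H&E stained. Apoptotic and necrotic areas were scored microscopically.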

[23] = tested on: H22; assay: Photodynamic antitumor activity against mouse H22 cells implanted in Kunming mouse assessed as reduction in tumour weight at 2 mg/kg, iv administered at […] post-implantation followed by irradiated with 100 mW/cm2 […] and measured up to 15 days; format: functional, organism-based; conditions: time 15.0 day; how it was run: as §5
[24] = tested on: H22; assay: Photodynamic antitumor activity against mouse H22 cells implanted in Kunming mouse assessed as reduction in tumour size at 2 mg/kg, iv administered at […] post-implantation followed by irradiated with 100 mW/cm2 […] and measured up to 15 days; format: functional, organism-based; conditions: time 15.0 day; how it was run: as §5
[25] = tested on: H22; assay: as §4, with “increase in apoptotic cells” for “reduction”, “tumour” for “tumour volume”, “days by H and E staining based microscopic method” for “days”; format: functional, organism-based; conditions: time 15.0 day; how it was run: as §5

Drug metabolism [3]	Drug metabolism [4]	Drug metabolism [5]	Drug metabolism [6]	Drug metabolism [7]	Drug metabolism [8]	Drug metabolism [9]	Drug metabolism [10]	Drug metabolism [11]	Drug metabolism [12]	Drug uptake [21]	Compound	Drug metabolism [2]	Activity [13]	Activity [14]	Activity [15]	Activity [16]	Activity [17]	Activity [18]	Activity [19]	Activity [20]	further results
Metabolite_Detected	Metabolite_Notdetected	Metabolite_Detected	Metabolite_Detected	Metabolite_Detected	Metabolite_Detected	Metabolite_Detected	Metabolite_Detected	Metabolite_Notdetected	Metabolite_Detected	Active	COCCOCCOCCOc1ccc(/C=C/C2=[N+]3C(=C(c4ccc(OCc5cn(CCSSCCn6cc(COc7ccc(C8=C9C(C)=CC(/C=C/c%10ccc(N(C)C)cc%10)=[N+]9[B-](F)(F)n9c(/C=C/c%10ccc(N(C)C)cc%10)cc(C)c98)cc7)nn6)nn5)cc4)c4c(C)c(I)c(/C=C/c5ccc(OCCOCCOCCOC)cc5)n4[B-]3(F)F)C(C)=C2I)cc1	Metabolite not detected	Active	Active	Active	inactive	inactive	inactive	Non-Toxic	Non-Toxic	IC50 ([1]; light or radiation study): 670 nM; Activity [22]: Active; Activity [23]: Active; Activity [24]: Active; Activity [25]: Active
Metabolite_Notdetected	Metabolite_Notdetected	Metabolite_Notdetected	Metabolite_Notdetected	Metabolite_Notdetected	Metabolite_Notdetected	Metabolite_Notdetected	Metabolite_Notdetected	Metabolite_Notdetected	Metabolite_Notdetected	Active	COCCOCCOCCOc1ccc(/C=C/C2=[N+]3C(=C(c4ccc(OCc5cn(CCCCCCn6cc(COc7ccc(C8=C9C(C)=CC(/C=C/c%10ccc(N(C)C)cc%10)=[N+]9[B-](F)(F)n9c(/C=C/c%10ccc(N(C)C)cc%10)cc(C)c98)cc7)nn6)nn5)cc4)c4c(C)c(I)c(/C=C/c5ccc(OCCOCCOCCOC)cc5)n4[B-]3(F)F)C(C)=C2I)cc1	Metabolite not detected	inactive	inactive	inactive	inactive	inactive	inactive	Non-Toxic	Non-Toxic	Activity [1]: inactive; Activity [22]: Active; Activity [23]: Active; Activity [24]: Active; Activity [25]: Active
